The source made the active and inactive calls. No cut-off for these calls is given here.
Tests used:
[1] = target: Bcl-2-like protein 1 (Homo sapiens) (UniProt Q07817); assay: Inhibition of Bcl-xL at 200 uM by 1D 1H NMR binding assay
[2] = system: BP3; assay: (§1) Induction of apoptosis in human BP3 cells after 1 to 2 days by FITC-annexin V and propidium iodide assay; format: functional, cell-based
[3] = Induction of apoptosis in human RS11846 cells after 1 to 2 days by FITC-annexin V and propidium iodide assay; format: functional, cell-based
[4] = Cytotoxicity against human PC3-ML cells assessed as cell viability after 72 hrs by ATP-LITE assay; format: functional, cell-based
How it was run: (§2)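 ATP-LITE viability readout. Seeded 24 h before dosing (H460, H1299 at 2000 cells/well; PC3 at 3000 cells/well) in 12F2 or RPMI1640 with 5 mM L-glutamine, 5% FBS and pen/strep. Fresh 5% medium added, then compounds in 0.1% DMSO final. Viability read after 72 h treatment and normalized to DMSO-treated cells.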

[5] = system: NCI-H460; assay: Cytotoxicity against human H460 cells assessed as cell viability after 72 hrs by ATP-LITE assay; format: functional, cell-based; settings: NCI-H460, 72 h; how it was run: as §2
[6] = Cytotoxicity against human H1299 cells assessed as cell viability after 72 hrs by ATP-LITE assay; format: functional, cell-based; settings: NCI-H1299, 72 h; how it was run: as §2
[7] = system: Mus musculus; assay: Toxicity in human Bcl2 expressing B6 transgenic mouse administered as single dose at 72 umol/kg, ip after 24 hrs; format: organism-based; settings: in vivo
[8] = system: Mus musculus; assay: Induction of spleen weight shrinkage in human Bcl2 expressing B6 transgenic mouse at 72 umol/kg, ip administered as single dose after 24 hrs; format: functional
How it was run: (§3)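 Age- and sex-matched B6Bcl2 transgenic mice (human BCL-2/IgH minigene, B cells accumulating in spleen), free of aggressive lymphoma. Single ip injection at 72 μmol/kg in 500 μL ethanol:Cremophor EL:saline 10:10:80; controls got vehicle alone. Killed with Avertin after 24 h and spleen weighed. Shrinkage expressed as percentage of maximum spleen-weight reduction.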

[9] = as §1; format: functional, cell-based
[10] = Cytotoxicity against wild type mouse fibroblast assessed as induction of cell death at 10 uM by FITC-annexin V and propidium iodide assay; format: cell-based
How it was run: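 Wild-type MEFs seeded at half a million per well in DMEM with 10% FCS. Next day compound added at 0, 2.5, 5.0, 7.5 or 10 μM. On the following day, floating and trypsinized adherent cells were pooled and stained with Annexin V-FITC and PI in binding buffer. Analyzed by flow cytometry, with double-negative cells counted as viable.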

[11] = Chemical stability after 60 days at room temperature by HPLC/LC-MS analysis; format: physicochemical; settings: 1440 h
How it was run: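 Solid compounds stored in air at room temperature for 60 days. Stability followed by HPLC combined with LC-MS.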

[12] = Membrane permeability assessed as drug permeation at 100 uM at pH 7.2 after 8 hrs by PAMPA; format: ADME; settings: pH 7.2, 8 h
[13] = Stability in rat plasma after 1 hr at 37.5 degC; format: ADME, cell-free; settings: read-out: Stability
How it was run: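 Compound incubated in rat plasma for 1 h; percentage of parent remaining was reported.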

[14] = Stability in rat liver microsome at 4 uM after 1 hr; format: ADME; settings: liver microsomes, read-out: Stability
How it was run: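 Compound incubated for 1 h in rat microsomal preparations; percentage of parent remaining was reported.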

[15] = system: Mus musculus; assay: Reduction of spleen weight in human Bcl2 expressing B6 transgenic mouse at 72 umol/kg, ip administered as single dose after 24 hrs; format: functional; set-up: scale not given: the % may be the effect or the level left; how it was run: as §3

Sequence of Bcl-2-like protein 1 (Homo sapiens) (Q07817 whole entry): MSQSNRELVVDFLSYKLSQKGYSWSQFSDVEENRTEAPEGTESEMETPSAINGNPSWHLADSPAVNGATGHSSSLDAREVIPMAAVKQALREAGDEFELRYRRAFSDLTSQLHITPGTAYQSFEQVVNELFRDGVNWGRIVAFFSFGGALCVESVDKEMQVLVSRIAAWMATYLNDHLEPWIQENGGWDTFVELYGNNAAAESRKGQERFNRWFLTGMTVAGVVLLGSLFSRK

Row | SMILES | Activity [1] | Activity [2] | EC50 [3] [µM] | EC50 [4] [µM] | EC50 [5] [µM] | EC50 [6] [µM] | Activity [7] | Activity [8] | EC50 [9] [µM] | Activity [10] [%] | Stability [11] | logPe [12] [log cm/s] | remaining at 1 h [13] [%] | remaining at 1 h, 4 µM [14] [%] | Activity [15] [%]
1 | Cc1cc2c(CCC(C)C)c(O)c(O)cc2c(O)c1-c1c(C)cc2c(CCC(C)C)c(O)c(O)cc2c1O | Active |  |  |  |  |  |  |  |  |  |  |  |  |  | 
2 | Cc1cc(C)c(CNC(=O)c2c(O)c(O)cc3c(O)c(-c4c(C)cc5c(C(=O)NCc6c(C)cc(C)cc6C)c(O)c(O)cc5c4O)c(C)cc23)c(C)c1 | Active |  |  |  |  |  |  |  |  |  |  |  |  |  | 
3 | Cc1cccc(CNC(=O)c2c(O)c(O)cc3c(O)c(-c4c(C)cc5c(C(=O)NCc6cccc(C)c6)c(O)c(O)cc5c4O)c(C)cc23)c1 | Active | Dose-dependent effect | 4.8 | 10.2 | 2.9 | 3.1 |  |  |  |  |  |  |  |  | 
4 | Cc1cc2c(C(=O)Nc3ccc(Oc4ccccc4)cc3)c(O)c(O)cc2c(O)c1-c1c(C)cc2c(C(=O)Nc3ccc(Oc4ccccc4)cc3)c(O)c(O)cc2c1O | Active |  | 10.8 | 8.5 | 10.1 | 17 |  |  |  |  |  |  |  |  | 
5 | Cc1cccc(CCNC(=O)c2c(O)c(O)cc3c(O)c(-c4c(C)cc5c(C(=O)NCCc6cccc(C)c6)c(O)c(O)cc5c4O)c(C)cc23)c1 | Active |  | 5.6 |  | 0.7 |  |  |  |  |  |  |  |  |  | 
6 | Cc1cc2cc(O)c(O)cc2c(O)c1-c1c(C)cc2cc(O)c(O)cc2c1O | inactive |  | > 24.5 | > 10 | > 10 | 13.4 | Non-toxic | inactive |  |  |  |  |  |  | 
7 | CCc1ccc(CCNC(=O)c2c(O)c(O)cc3c(O)c(-c4c(C)cc5c(C(=O)NCCc6ccc(CC)cc6)c(O)c(O)cc5c4O)c(C)cc23)cc1 |  |  | 3 | 1.7 | 0.4 | 0.36 | Toxic | 85% | 0.2 | 80 | Stable | -8.15 | 94 | 87 | 
8 | Cc1cc2c(C(=O)NCc3cccc(Cl)c3)c(O)c(O)cc2c(O)c1-c1c(C)cc2c(C(=O)NCc3cccc(Cl)c3)c(O)c(O)cc2c1O | Active | Dose-dependent effect | 7.3 | 8.3 | 3.3 | 5.2 |  |  |  |  |  |  |  |  | 
9 | Cc1cc2c(C(=O)NC3CCCC3)c(O)c(O)cc2c(O)c1-c1c(C)cc2c(C(=O)NC3CCCC3)c(O)c(O)cc2c1O | Active |  | 13.7 | 12.2 | 8.5 | 8 |  |  |  |  |  |  |  |  | 
10 | Cc1cc2c(C(=O)Nc3cccc(C(F)(F)F)c3)c(O)c(O)cc2c(O)c1-c1c(C)cc2c(C(=O)Nc3cccc(C(F)(F)F)c3)c(O)c(O)cc2c1O | Active | Dose-dependent effect | 12.6 | 12.2 | 16.7 | 28.7 |  |  |  |  |  |  |  |  | 
11 | Cc1cc2c(C(=O)NCCc3ccccc3)c(O)c(O)cc2c(O)c1-c1c(C)cc2c(C(=O)NCCc3ccccc3)c(O)c(O)cc2c1O | Active |  |  |  |  |  |  |  |  |  |  | -6.49 | 63 | 60 | 
12 | Cc1cc2c(C(=O)Nc3ccccc3)c(O)c(O)cc2c(O)c1-c1c(C)cc2c(C(=O)Nc3ccccc3)c(O)c(O)cc2c1O | Active |  |  |  | 3.5 | 8 |  |  |  |  |  |  |  |  | 
13 | Cc1cc2c(C(=O)NC(C)c3ccc(Cl)cc3)c(O)c(O)cc2c(O)c1-c1c(C)cc2c(C(=O)NC(C)c3ccc(Cl)cc3)c(O)c(O)cc2c1O (stereo unspecified) | Active |  | 5.5 | 5 | 0.5 | 3.2 | Toxic | 85% | 1.5 | 80 | Stable | -7.92 | 94 | 71 | 40
14 | Cc1cc2c(C(=O)O)c(O)c(O)cc2c(O)c1-c1c(C)cc2c(C(=O)O)c(O)c(O)cc2c1O | inactive | Dose-dependent effect | > 30 | > 30 | > 30 | > 30 |  |  | > 30 |  |  |  |  |  | 
15 | CCC(NC(=O)c1c(O)c(O)cc2c(O)c(-c3c(C)cc4c(C(=O)NC(CC)c5ccccc5)c(O)c(O)cc4c3O)c(C)cc12)c1ccccc1 (stereo unspecified) | Active |  | 4.2 |  | 1.5 |  |  |  |  |  |  |  |  |  | 
16 | Cc1cc2c(CC(C)C)c(O)c(O)cc2c(O)c1-c1c(C)cc2c(CC(C)C)c(O)c(O)cc2c1O | Active |  |  |  |  |  |  |  |  |  |  |  |  |  | 
17 | Cc1cc2c(C(=O)NCCc3cccc(Cl)c3)c(O)c(O)cc2c(O)c1-c1c(C)cc2c(C(=O)NCCc3cccc(Cl)c3)c(O)c(O)cc2c1O | Active |  | 4.6 | 3.2 | 0.99 | 7.8 | Toxic |  | 0.41 | 80 | Stable | -7.71 |  | 90 | 40
18 | Cc1cc2c(C(=O)NCC3CCCCC3)c(O)c(O)cc2c(O)c1-c1c(C)cc2c(C(=O)NCC3CCCCC3)c(O)c(O)cc2c1O | Active | Dose-dependent effect | 4.9 | 3.7 | 0.41 | 4.8 | Toxic |  | 0.9 | 80 | Stable | -6.67 | 89 | 90 | 
19 | Cc1cc2c(C(=O)NCCc3ccc(Cl)cc3)c(O)c(O)cc2c(O)c1-c1c(C)cc2c(C(=O)NCCc3ccc(Cl)cc3)c(O)c(O)cc2c1O | Active |  | 5.1 |  | 1.3 |  |  |  | 0.7 |  |  |  |  |  | 
20 | Cc1cc2c(C(=O)NC3Cc4ccccc4C3)c(O)c(O)cc2c(O)c1-c1c(C)cc2c(C(=O)NC3Cc4ccccc4C3)c(O)c(O)cc2c1O | Active |  | 4.1 | 3 | 0.94 | 7.1 |  |  | 1.1 |  |  |  |  |  | 
21 | Cc1cc2c(C(=O)NCC3CC3)c(O)c(O)cc2c(O)c1-c1c(C)cc2c(C(=O)NCC3CC3)c(O)c(O)cc2c1O | Active |  | > 10 |  |  |  |  |  |  |  |  |  |  |  | 
22 | Cc1cc2c(Cc3ccccc3)c(O)c(O)cc2c(O)c1-c1c(C)cc2c(Cc3ccccc3)c(O)c(O)cc2c1O | Active |  | 3.2 | 8.3 | 1.2 | 1.28 |  |  |  |  |  |  |  |  | 
23 | Cc1cc2c(C(=O)NCc3ccccc3)c(O)c(O)cc2c(O)c1-c1c(C)cc2c(C(=O)NCc3ccccc3)c(O)c(O)cc2c1O | Active |  | 9.3 | 13.7 | 4.6 | 3.6 |  |  |  |  |  |  |  |  | 
